From ChEMBL document CHEMBL1149827, “Dichapetalin-type triterpenoids and lignans from the aerial parts of Phyllanthus acutissima” (J Nat Prod, 2008)
Converted amounts (≈) assume the structure as drawn.

Tests used:
[1] = biological target: Human immunodeficiency virus type 1 reverse transcriptase (Human immunodeficiency virus 1) (UniProt Q72547); assay: Inhibition of HIV1 reverse transcriptase at 200 ug/ml
Method in brief: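 Tannin-free samples at final 200 µg/mL in 10% DMSO added to the reaction mix before HIV-1 RT. Control with 10% DMSO only; nevirapine (2 µg/mL) positive control. Duplicate wells averaged, % RT inhibition calculated.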

[2] = tested on: Human immunodeficiency virus 1; assay: Antiviral activity against deltaTat/Rev deffective HIV1 in 1A2 cells assessed as reduction of syncytium formation; format: functional, organism-based; details: Human immunodeficiency virus 1, 1A2
Method in brief: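 1A2 cells seeded, then compound added as 2-fold serial dilutions in triplicate. After 1 h preincubation, ∆Tat/RevMC99 virus added. Virus, cell and cytotoxicity control wells; AZT positive control. EC50 is the concentration reducing syncytium formation by 50%.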

[3] = tested on: Col2; assay: Cytotoxicity against human Col2 cells after 72 hrs by sulforhodamine B assay; format: functional; details: Col2, 72 h, read-out: ED50 (the source's name)
Method in brief: (§1)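 SRB assay. Samples from […] DMSO stock, final DMSO 0.5%, triplicate, 72 h at 37 °C, 5% CO2. Media: P-388 Fisher's + 5% BCS; KB DMEM + 10% BCS; Col-2, ASK MEM + 10% FBS; MCF-7, Lu-1 MEM + 5% BCS. TCA-fixed, 0.4% SRB stain, dye solubilized in 10 mM trizma base, A515 read. ED50 reported.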

[4] = tested on: Human immunodeficiency virus 1; assay: Selectivity index, ratio of IC50 for deltaTat/Rev deffective HIV1 in 1A2 cells to EC50 for deltaTat/Rev deffective HIV1 in 1A2 cells; format: functional
Method in brief: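 Ratio of the XTT IC50 in uninfected 1A2 cells to the syncytium-reduction EC50 against ∆Tat/RevMC99 virus in 1A2 cells.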

[5] = tested on: Lu1; assay: Cytotoxicity against human Lu1 cells after 72 hrs by sulforhodamine B assay; format: functional; details: Lu1, 72 h, read-out: ED50 (the source's name); method in brief: as §1
[6] = tested on: Human immunodeficiency virus 1; assay: Antiviral activity against deltaTat/Rev deffective HIV1 in 1A2 cells assessed as inhibition of metabolic activity in uninfected cells; format: functional; details: Human immunodeficiency virus 1, 1A2
Method in brief: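 Uninfected 1A2 cells (same batch), run in parallel with the syncytium assay, with medium in place of virus. Serial dilutions in duplicate wells, 3 days. XTT–phenazine methosulfate added; formazan read at A450 with A650 reference. IC50 is the dose inhibiting 50% of metabolic activity.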

[7] = tested on: MCF7; assay: Cytotoxicity against human MCF7 cells after 72 hrs by sulforhodamine B assay; format: functional; details: MCF7, 72 h, read-out: ED50 (the source's name); method in brief: as §1
[8] = tested on: P388; assay: Cytotoxicity against mouse P388 cells after 72 hrs by sulforhodamine B assay; format: functional; details: P388, 72 h, read-out: ED50 (the source's name); method in brief: as §1
[9] = Cytotoxicity against rat ASK cells after 72 hrs by sulforhodamine B assay; format: functional; details: read-out: ED50 (the source's name); method in brief: as §1
[10] = tested on: KB; assay: Cytotoxicity against human KB cells after 72 hrs by sulforhodamine B assay; format: functional; details: read-out: ED50 (the source's name); method in brief: as §1
[11] = tested on: L1210; assay: Cytotoxicity against mouse L1210 cells; format: functional

Row | SMILES | inhibition [1] [%] | EC50 [2] [µg/mL] | EC50 [3] [µg/mL] | Ratio IC50/EC50 [4] | EC50 [5] [µg/mL] | IC50 [6] [µg/mL] | EC50 [7] [µg/mL] | EC50 [8] [µg/mL] | EC50 [9] [µg/mL] | EC50 [10] [µg/mL] | EC90 [11] [µg/mL]
1 | CO[C@@]1(C)CO[C@@]2(C=C([C@@H]3CC[C@]45C[C@]34CC[C@@H]3[C@@]4(C)CC=C6C[C@@H](c7ccc8c(c7)OCO8)OC[C@]6(C)[C@@H]4C[C@@H](O)[C@]35C)C(=O)O2)C1 | 55.5 | 86.1 (≈ 131 µM) | > 5 | >1.5 | > 5 | > 125 | > 5 | 0.5 (≈ 0.759 µM) | > 5 | > 5 | –
2 | CO[C@@]1(C)CO[C@@]2(C1)OC(=O)[C@H]([C@@H]1CC[C@]34C[C@]13CC[C@@H]1[C@@]3(C)CC=C5C[C@@H](c6ccc7c(c6)OCO7)OC[C@]5(C)[C@@H]3C[C@@H](O)[C@]14C)[C@H]2O | -0.5 | < 3.9 | 4.8 (≈ 7.09 µM) | >8.1 | 3.1 (≈ 4.58 µM) | 31.6 (≈ 46.7 µM) | 1.1 (≈ 1.63 µM) | 0.005 (≈ 0.00739 µM) | > 5 | > 5 | –
3 | O=C1OCc2cc3cc4c(cc3c(-c3ccc5c(c3)OCO5)c21)OCO4 [TAIWANIN C] | 88.2 | > 125 | > 5 | – | > 5 | > 125 | > 5 | > 5 | > 5 | > 5 | –
4 | Cc1c2ccncc2c(C)c2c1[nH]c1ccccc12 [ELLIPTECINE] | – | – | 0.5 (≈ 2.03 µM) | – | 0.2 (≈ 0.812 µM) | – | 0.4 (≈ 1.62 µM) | 0.2 (≈ 0.812 µM) | 0.2 (≈ 0.812 µM) | 0.7 (≈ 2.84 µM) | –
5 | O=C1OC[C@@H](Cc2ccc3c(c2)OCO3)/C1=C\c1ccc2c(c1)OCO2 [ISOGADIAN] | 39.7 | 34.6 (≈ 98.2 µM) | > 5 | >3.6 | > 5 | > 125 | > 5 | > 5 | > 5 | > 5 | –
6 | CO[C@@]1(C)CO[C@@]2(C=C([C@@H]3CC[C@]45C[C@]34CC[C@@H]3[C@@]4(C)CC=C6C[C@@H](c7ccccc7)OC[C@]6(C)[C@@H]4C[C@@H](O)[C@]35C)C(=O)O2)C1 | 65.9 | 72.9 (≈ 119 µM) | > 5 | >1.7 | > 5 | > 125 | > 5 | 0.4 (≈ 0.651 µM) | > 5 | > 5 | –
7 | COc1cc(/C=C2/C(=O)OC[C@H]2Cc2ccc(O)c(OC)c2)ccc1O [ACUTISSIMALIGNAN B] | 45.4 | 9.9 (≈ 27.8 µM) | > 5 | 4.9 | > 5 | 48.2 (≈ 135 µM) | > 5 | > 5 | > 5 | > 5 | –
8 | C/C(=C\[C@H]1C[C@@H]([C@@H]2CC[C@]34C[C@]23C=C[C@@H]2[C@@]3(C)CC=C5C[C@@H](c6ccccc6)OC[C@]5(C)[C@@H]3C[C@@H](O)[C@]24C)C(=O)O1)CO [DICHAPETALIN A] | – | – | – | – | – | – | – | – | – | – | < 0.0001
9 | COc1cc2c(O[C@@H]3OC[C@H](O)[C@H](O)[C@H]3O)c3c(c(-c4ccc5c(c4)OCO5)c2cc1OC)C(=O)OC3 [ACUTISSIMALIGNAN A] | 10.7 | < 3.9 | 0.25 (≈ 0.488 µM) | >3.1 | 0.14 (≈ 0.273 µM) | 12.3 (≈ 24 µM) | 0.22 (≈ 0.429 µM) | 0.02 (≈ 0.039 µM) | 2.3 (≈ 4.49 µM) | 0.59 (≈ 1.15 µM) | –
10 | COc1c(O)cc2c(=O)oc3c(O)c(O[C@@H]4O[C@@H](C)[C@H](O)[C@@H](O)[C@H]4O)cc4c(=O)oc1c2c34 | -9.2 | > 125 | > 5 | – | > 5 | > 125 | > 5 | > 5 | > 5 | > 5 | –
11 | COc1cc2c(=O)oc3c(OC)c(O)cc4c(=O)oc(c1OC)c2c34 | – | – | > 5 | – | > 5 | – | > 5 | > 5 | > 5 | > 5 | –
12 | COc1c(OC(C)=O)cc2c(=O)oc3c(O)c(O[C@@H]4O[C@@H](C)[C@H](OC(C)=O)[C@@H](OC(C)=O)[C@H]4OC(C)=O)cc4c(=O)oc1c2c34 | 51 | 15.7 (≈ 24.9 µM) | > 5 | 1.6 | > 5 | 24.9 (≈ 39.5 µM) | > 5 | > 5 | > 5 | > 5 | –
